Source: ChEMBL document CHEMBL1255435, “Mechanism of resistance of hepatitis C virus replicons to structurally distinct cyclophilin inhibitors” (Antimicrob Agents Chemother, 2010)

Columns and labels:
Hepatitis C virus [1] = assay: Antiviral activity against HCV subtype 1b Con1 harboring wild type protease infected in human HuH7 cells assessed as reduction in viral RNA level after 48 hrs by qRT-PCR analysis; type: functional, organism-based, Hepacivirus hominis; conditions: Con1, Huh-7, 48 h
Summary of the method: (§1)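 Con1 genotype 1b subgenomic replicon Huh7 cells (clone A or derived lines) were seeded at 10,000/well overnight without G418. They were treated 48 h with serially diluted compound in 2% FBS and 0.5% DMSO. HCV RNA was measured by TaqMan qRT-PCR and normalized to total RNA. Six replicates per point; EC50 is the concentration giving 50% reduction in HCV RNA.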

Hepatitis C virus [2] = assay: Antiviral activity against HCV subtype 1b Con1 infected in human HuH7 cells assessed as reduction in viral RNA level after 48 hrs by qRT-PCR analysis; type: functional, organism-based, Hepacivirus hominis; conditions: Con1, Huh-7, 48 h; summary of the method: as §1
Hepatitis C virus [3] = assay: Antiviral activity against cyclosporine A/NIM811-resistant HCV subtype 1b Con1 infected in human HuH7 cells assessed as reduction in viral RNA level after 48 hrs by qRT-PCR analysis; type: functional, organism-based, Hepacivirus hominis; conditions: Con1, Huh-7, 48 h; summary of the method: as §1
Hepatitis C virus [4] = assay: Antiviral activity against cyclosporine A-resistant HCV subtype 1b Con1 infected in human HuH7 cells assessed as reduction in viral RNA level after 48 hrs by qRT-PCR analysis; conditions: Con1, Huh-7, 48 h
Hepatitis C virus [5] = assay: Antiviral activity against HCV subtype 1b Con1 infected in human HuH7 cells assessed as reduction in viral RNA level after 48 hrs by qRT-PCR analysis relative to control; type: functional, Hepacivirus hominis, Huh-7
Summary of the method: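 Subgenomic genotype 1b Con1 replicon cells (clone A and derived lines) seeded 10,000/well overnight without G418, then treated 48 h with serially diluted compound in 2% FBS, 0.5% DMSO. HCV RNA quantified by TaqMan qRT-PCR, normalized to total RNA; six replicates per point. Percent inhibition versus control cells; EC50 is the concentration reducing HCV RNA by 50%.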

Hepatitis C virus [6] = assay: Antiviral activity against cyclosporine A/NIM811-resistant HCV subtype 1b Con1 infected in human HuH7 cells assessed as reduction in viral RNA level after 48 hrs by qRT-PCR analysis relative to control; type: functional, Hepacivirus hominis, Huh-7
Summary of the method: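 Clone A replicon cells were resistance-selected by 8-week passage with increasing CsA up to 5 μM, then 5 μM NIM811 for 5 more weeks, with 250 μg/ml G418. Control cells were passaged in 0.2% DMSO for the same period. Both were seeded at 10,000/well and treated 48 h with serial dilutions in 2% FBS/0.5% DMSO. HCV RNA was measured by qRT-PCR, normalized to total RNA. EC50 expressed as fold over DMSO control.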

Hepatitis C virus [7] = assay: Antiviral activity against HCV subtype 1b Con1 infected in cyclosporine A/NIM-resistant human HuH7 cells assessed as reduction in viral RNA level after 48 hrs by qRT-PCR analysis; type: functional, organism-based, Hepacivirus hominis; conditions: Con1, Huh-7, 48 h
Summary of the method: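 CsA/NIM-resistant cells were cured of replicon: G418 removed, then 1 μM BILN2061 for 2 weeks and 5 μM for 2 more. Wild-type pCon1 replicon RNA was electroporated back in and cells selected in 250 μg/ml G418 for at least 2 weeks. Pooled colonies were treated 48 h with compound; EC50 came from qRT-PCR HCV RNA normalized to total RNA.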

Hepatitis C virus [8] = assay: Antiviral activity against HCV subtype 1b Con1 harboring NS5A and NS5B C575G mutant […] infected in human HuH7 cells assessed as reduction in viral RNA level after 48 hrs by qRT-PCR analysis; type: functional, organism-based, Hepacivirus hominis; conditions: Con1, Huh-7, 48 h
Hepatitis C virus [9] = assay: Antiviral activity against cyclosporine A/NIM-resistant HCV subtype 1b Con1 infected in human HuH7 cells assessed as reduction in viral RNA level after 48 hrs by qRT-PCR analysis; conditions: Con1, Huh-7, 48 h
Hepatitis C virus [10] = assay: Antiviral activity against wild type HCV subtype 1b Con1 infected in human HuH7 cells assessed as reduction in viral RNA level after 48 hrs by qRT-PCR analysis; type: functional, organism-based, Hepacivirus hominis; conditions: Con1, Huh-7, 48 h; summary of the method: as §1
Hepatitis C virus [11] = assay: Antiviral activity against HCV subtype 1b Con1 harboring NIM-resistant NS5A gene infected in human HuH7 cells assessed as reduction in viral RNA level after 48 hrs by qRT-PCR analysis; conditions: Con1, Huh-7, 48 h
Hepatitis C virus [12] = assay: Antiviral activity against HCV subtype 1b Con1 infected in human HuH7 cells assessed as reduction in viral RNA level after 48 hrs by MTS assay; conditions: Con1, Huh-7, 48 h

C/C=C/C[C@@H](C)[C@@H](O)[C@H]1C(=O)N[C@@H](CC)C(=O)N(C)CC(=O)N(C)[C@@H]([C@@H](C)CC)C(=O)NC(C(C)C)C(=O)N(C)[C@@H](CC(C)C)C(=O)N[C@@H](C)C(=O)N[C@H](C)C(=O)N(C)C(CC(C)C)C(=O)N(C)[C@@H](CC(C)C)C(=O)N(C)[C@@H](C(C)C)C(=O)N1C (single isomer, unassigned) [NIM811]
EC50 (Hepatitis C virus [1]): 230 nM
EC50 (Hepatitis C virus [2]): 84 nM
EC50 (Hepatitis C virus [3]): 1500 nM
EC50 (Hepatitis C virus [4]): 830 nM
fold change (FC) (Hepatitis C virus [5]): 1
fold change (FC) (Hepatitis C virus [6]): 17.9
EC50 (Hepatitis C virus [7]): 170 nM
EC50 (Hepatitis C virus [8]): 1140 nM
EC50 (Hepatitis C virus [9]): 3500 nM
EC50 (Hepatitis C virus [10]): 120 nM
EC50 (Hepatitis C virus [11]): 940 nM

COc1ccc2c(O[C@@H]3C[C@H]4C(=O)N[C@]5(C(=O)O)C[C@H]5/C=C\CCCCC[C@H](NC(=O)OC5CCCC5)C(=O)N4C3)cc(-c3csc(NC(C)C)n3)nc2c1 [CILUPREVIR]
EC50 (Hepatitis C virus [2]): 1.4 nM

C/C=C/C[C@@H](C)[C@@H](O)[C@H]1C(=O)N[C@@H](CC)C(=O)N(C)CC(=O)N(C)[C@@H](CC(C)C)C(=O)N[C@@H](C(C)C)C(=O)N(C)[C@@H](CC(C)C)C(=O)N[C@@H](C)C(=O)N[C@H](C)C(=O)N(C)[C@@H](CC(C)C)C(=O)N(C)[C@@H](CC(C)C)C(=O)N(C)[C@@H](C(C)C)C(=O)N1C [CYCLOSPORINE]
EC50 (Hepatitis C virus [4]): 3390 nM
EC50 (Hepatitis C virus [9]): > 10000 nM
EC50 (Hepatitis C virus [12]): 210 nM
